ChEMBL document CHEMBL1123732, “Flavones. 1. Synthesis and antihypertensive activity of (3-phenylflavonoxy)propanolamines without beta-adrenoceptor antagonism” (J Med Chem, 1987)
One block for each compound: values may come before it. Calls of active or inactive are those of the source. The calls are words filed in the database; no cut-off is given here.

Tests used:
[1] = tested on: Rattus norvegicus; test: Percentage of fall in systolic blood pressure (SBP) at the following hours after dosing at 75 mg/kg (po) at 24 hr in spontaneously hypertensive rats(SHR); NS means not significant; format: functional, organism-based; design: dose 75 mg/kg; conditions: Artery
Summary of the method: (§1)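 Male spontaneously hypertensive rats (Wistar-Kyoto strain), unanesthetized, dosed orally; systolic pressure measured by indirect tail cuff. Before each reading, rats warmed at 35-37 °C for 15-20 min to dilate the caudal artery. Five rats per treatment group; result is percentage fall in systolic pressure versus untreated control. Significance tested against control.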

[2] = tested on: Rattus norvegicus; test: Percentage of fall in systolic blood pressure (SBP) at the following hours after dosing at 75 mg/kg (po) at 2 hr in spontaneously hypertensive rats(SHR); NS means not significant; format: functional, organism-based; design: dose 75 mg/kg; conditions: Artery; summary of the method: as §1
[3] = tested on: Rattus norvegicus; test: Percentage of fall in systolic blood pressure (SBP) at the following hours after dosing at 75 mg/kg (po) at 5 hr in spontaneously hypertensive rats(SHR); NS means not significant; format: functional, organism-based; design: dose 75 mg/kg; conditions: Artery; summary of the method: as §1
[4] = tested on: Rattus norvegicus; test: Percentage of fall in systolic blood pressure (SBP) at the following hours after dosing at 75 mg/kg (po) at 7.5 hr in spontaneously hypertensive rats(SHR) NS means not significant; format: functional, organism-based; design: dose 75 mg/kg; conditions: Artery; summary of the method: as §1
[5] = tested on: Rattus norvegicus; test: […] systolic blood pressure (SBP) for compound-treated group relative to the value for untreated control at 75 mg/kg dose (po) in spontaneously hypertensive rats(SHR); format: functional, Artery; summary of the method: as §1
[6] = biological target: Adrenergic receptor beta (Rattus norvegicus, UniProt P18090+P10608+P26255); test: Evaluated for beta-receptor affinity, determined in rat brain membrane fraction with [3H]- dihydroalprenolol; format: cell membranes
Summary of the method: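 Rat brain with cerebellum removed, homogenized in ice-cold 50 mM Tris-HCl pH 8.0 and spun at 50000g for 15 min, pellet washed once more the same way. Binding used 0.4-0.6 mg protein, 1 nM [3H]dihydroalprenolol, 50 mM Tris pH 8.0, and 5-10 competitor concentrations. IC50 read visually from a semilog plot; Ki from Cheng-Prusoff with KD approximately 1 nM.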

[7] = tested on: Rattus norvegicus; test: Percentage of fall in systolic blood pressure (SBP) at the following hours after dosing at 75 mg/kg (po) at 24 hr in spontaneously hypertensive rats(SHR); format: functional, Artery; summary of the method: as §1
[8] = tested on: Rattus norvegicus; test: Percentage of fall in systolic blood pressure (SBP) at the following hours after dosing at 75 mg/kg (po) at 2 hr in spontaneously hypertensive rats(SHR); format: functional, Artery; summary of the method: as §1
[9] = tested on: Rattus norvegicus; test: Percentage of fall in systolic blood pressure (SBP) at the following hours after dosing at 75 mg/kg (po) at 5 hr in spontaneously hypertensive rats(SHR); format: functional, Artery; summary of the method: as §1
[10] = tested on: Rattus norvegicus; test: Percentage of fall in systolic blood pressure (SBP) at the following hours after dosing at 75 mg/kg (po) at 7.5 hr in spontaneously hypertensive rats(SHR); format: functional, Artery; summary of the method: as §1
[11] = tested on: Rattus norvegicus; test: Evaluated for the percentage inhibition of the depressor response of isoproterenol (0.25 mg/kg, iv) in spontaneously hypertensive rats at 150 mg/kg peroral dose; NI means no inhibition at 10 mg/kg, iv
[12] = tested on: Rattus norvegicus; test: Percentage of fall in systolic blood pressure (SBP) at the following hours after dosing at 75 mg/kg (po) at 7.5 hr in spontaneously hypertensive rats(SHR); NS means not significant; format: functional, organism-based; design: dose 75 mg/kg; conditions: Artery; summary of the method: as §1
[13] = species on record: Rattus norvegicus; test: animal or person; conditions: iv, read-out: Inhibition
[14] = tested on: Rattus norvegicus; test: Percentage of fall in systolic blood pressure (SBP) at the following hours after dosing at 17 mg/kg (po) at 7.5 hr in spontaneously hypertensive rats(SHR); format: functional, Artery; summary of the method: as §1
[15] = tested on: Rattus norvegicus; test: Percentage of fall in systolic blood pressure (SBP) at the following hours after dosing at 17 mg/kg (po) at 24 hr in spontaneously hypertensive rats(SHR);NS means not significant; format: functional, organism-based; design: dose 17 mg/kg; conditions: Artery; summary of the method: as §1
[16] = tested on: Rattus norvegicus; test: Percentage of fall in systolic blood pressure (SBP) at the following hours after dosing at 17 mg/kg (po) at 2 hr in spontaneously hypertensive rats(SHR); format: functional, Artery; summary of the method: as §1
[17] = tested on: Rattus norvegicus; test: Percentage of fall in systolic blood pressure (SBP) at the following hours after dosing at 17 mg/kg (po) at 5 hr in spontaneously hypertensive rats(SHR); format: functional, Artery; summary of the method: as §1
[18] = tested on: Rattus norvegicus; test: Percentage of fall in systolic blood pressure (SBP) at the following hours after dosing at 8 mg/kg (po) at 2 hr in spontaneously hypertensive rats(SHR); format: functional, Artery; summary of the method: as §1
[19] = tested on: Rattus norvegicus; test: Percentage of fall in systolic blood pressure (SBP) at the following hours after dosing at 8 mg/kg (po) at 5 hr in spontaneously hypertensive rats(SHR);NS means not significant; format: functional, organism-based; design: dose 8 mg/kg; conditions: Artery; summary of the method: as §1
[20] = tested on: Rattus norvegicus; test: Percentage of fall in systolic blood pressure (SBP) at the following hours after dosing at 8 mg/kg (po) at 7.5 hr in spontaneously hypertensive rats(SHR); format: functional, Artery; summary of the method: as §1
[21] = tested on: Rattus norvegicus; test: Percentage of fall in systolic blood pressure (SBP) at the following hours after dosing at 8 mg/kg (po) at 24 hr in spontaneously hypertensive rats(SHR);NS means not significant; format: functional, organism-based; design: dose 8 mg/kg; conditions: Artery; summary of the method: as §1
[22] = tested on: Rattus norvegicus; test: Evaluated for the percentage inhibition of the depressor response of isoproterenol (0.25 mg/kg, iv) in spontaneously hypertensive rats at 150 mg/kg perorally; NI means no inhibition at 10 mg/kg, iv; format: functional, organism-based
Summary of the method: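 Male SHR, three per group, dosed orally 150 mg/kg as suspension in 4% Clearjel. At 4 h, anesthetized with sodium pentobarbital (45 mg/kg, ip); femoral artery and vein cannulated; arterial pressure monitored continuously. Isoproterenol given iv in 0.1 mL saline; depressor response compared with Clearjel vehicle-treated rats as percentage inhibition.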

[23] = tested on: Rattus norvegicus; test: […] systolic blood pressure (SBP) for compound-treated group relative to the value for untreated control at 17 mg/kg dose (po) in spontaneously hypertensive rats(SHR); format: functional, Artery; summary of the method: as §1
[24] = tested on: Rattus norvegicus; test: […] systolic blood pressure (SBP) for compound-treated group relative to the value for untreated control at 8 mg/kg dose (po) in spontaneously hypertensive rats(SHR); format: functional, Artery; summary of the method: as §1
[25] = tested on: Rattus norvegicus; test: Evaluated for the percentage inhibition of the depressor response of isoproterenol (0.25 mg/kg, iv) in spontaneously hypertensive rats at 150 mg/kg peroral dose;NI means no inhibition at 10 mg/kg, iv

Ki [6]: > 0.00005 M
SMILES: CC(C)(C)NCC(O)COc1ccc2c(=O)c(-c3ccccc3)c(-c3ccccc3)oc2c1.Cl (stereo unspecified)
Decrease in SBP [1]: inactive | Decrease in SBP [2]: inactive | Decrease in SBP [3]: inactive | Decrease in SBP [4]: inactive | SBP [5]: 196 mmHg

SMILES: CCC(C)NCC(O)COc1ccc2c(=O)c(-c3ccccc3)c(-c3ccccc3)oc2c1 (stereo unspecified)
Decrease in SBP [7]: 19% | Decrease in SBP [8]: 12% | Decrease in SBP [9]: 18% | Decrease in SBP [10]: 19% | SBP [5]: 210 mmHg | inhibition [11]: inactive

SMILES: CCCCCNCC(O)COc1ccc2c(=O)c(-c3ccccc3)c(-c3ccccc3)oc2c1 (stereo unspecified)
Decrease in SBP [1]: inactive | Decrease in SBP [2]: inactive | Decrease in SBP [3]: inactive | Decrease in SBP [12]: inactive | SBP [5]: 191 mmHg

SMILES: CC(C)NCC(O)COc1cccc2ccccc12 (stereo unspecified) [PROPRANOLOL]
Decrease in SBP [1]: inactive | Decrease in SBP [2]: inactive | Decrease in SBP [3]: inactive | Decrease in SBP [12]: inactive | SBP [5]: 212 mmHg | inhibition in vivo at 10 mg/kg [13]: 100%

Ki [6]: > 0.00005 M
SMILES: O=c1c(-c2ccccc2)c(-c2ccccc2)oc2cc(OCC(O)CNC3CC3)ccc12 (stereo unspecified)
Decrease in SBP [14]: 18% | Decrease in SBP [15]: inactive | Decrease in SBP [16]: 10% | Decrease in SBP [17]: 23% | Decrease in SBP [18]: 7% | Decrease in SBP [19]: inactive | Decrease in SBP [20]: 10% | Decrease in SBP [21]: inactive | inhibition [22]: inactive | SBP [23]: 193 mmHg | SBP [24]: 188 mmHg

SMILES: Cl.O=c1c(-c2ccccc2)c(-c2ccccc2)oc2cc(OCC(O)CNC3CCCC3)ccc12 (stereo unspecified)
Decrease in SBP [7]: 18% | Decrease in SBP [8]: 10% | Decrease in SBP [9]: 23% | Decrease in SBP [10]: 23% | SBP [5]: 200 mmHg | inhibition [25]: inactive
